Measured values reported in ChEMBL document CHEMBL1926522, “PEG-SO(3)H catalyzed synthesis and cytotoxicity of α-aminophosphonates” (Eur J Med Chem, 2012).

Legend:
K562 [1] = assay: Growth inhibition of human K562 cells at 10 uM after 24 hrs by MTT assay relative to control; assay type: functional; conditions: K562, 24 h, read-out: GI
Procedure, shortened: (§1)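 Exponentially growing cells in RPMI-1640 with 10% heat-inactivated FBS, 37 °C, 5% CO2. Treated 24 h at the single stated concentration. MTT (5 mg/mL in PBS) added for 2 h at 37 °C, then DMSO. Percent proliferation inhibition was calculated versus control. Independent experiments in duplicate, values averaged from two determinations.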

COLO 205 [2] = assay: Cytotoxicity against human COLO205 cells after 24 hrs by MTT assay; assay type: functional, cell-based; conditions: COLO 205, 24 h
Procedure, shortened: (§2)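 Cells from NCCS Pune, grown in RPMI-1640 with 10% heat-inactivated FBS, penicillin/streptomycin and glutamine at 37 °C, 5% CO2. Cells were washed with PBS and exposed for 24 h, first at 1, 10 and 100, then at 2–64. MTT (5 mg/mL in PBS) added for 2 h, then DMSO. IC50 read graphically from concentration vs % inhibition plot. Each point is the average of two determinations.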

K562 [3] = assay: Growth inhibition of human K562 cells at 1 uM after 24 hrs by MTT assay relative to control; assay type: functional; conditions: K562, 24 h, read-out: GI; procedure, shortened: as §1
K562 [4] = assay: Cytotoxicity against human K562 cells after 24 hrs by MTT assay; assay type: functional, cell-based; conditions: K562, 24 h; procedure, shortened: as §2
[5] = Growth inhibition of human HEK293 cells at 1 uM after 24 hrs by MTT assay relative to control; assay type: cell-based; conditions: read-out: GI; procedure, shortened: as §1
[6] = Growth inhibition of human HEK293 cells at 10 uM after 24 hrs by MTT assay relative to control; assay type: cell-based; conditions: read-out: GI; procedure, shortened: as §1
COLO 205 [7] = assay: Growth inhibition of human COLO205 cells at 1 uM after 24 hrs by MTT assay relative to control; assay type: functional; conditions: COLO 205, 24 h, read-out: GI; procedure, shortened: as §1
COLO 205 [8] = assay: Growth inhibition of human COLO205 cells at 10 uM after 24 hrs by MTT assay relative to control; assay type: functional; conditions: COLO 205, 24 h, read-out: GI; procedure, shortened: as §1
[9] = Lipophilicity, log P of the compound; assay type: physicochemical; conditions: octanol/water

logP [9] | SMILES | inhibition of growth at 10 µM (K562 [1]) | IC50 (COLO 205 [2]) | inhibition of growth at 1 µM (K562 [3]) | IC50 (K562 [4]) | inhibition at 24 h, 1 µM [5] | inhibition at 24 h, 10 µM [6] | inhibition of growth at 1 µM (COLO 205 [7]) | inhibition of growth at 10 µM (COLO 205 [8])
 | CCOP(=O)(OCC)C(Nc1ccccc1)c1ccc(-c2ccncc2)cc1 (configuration not stated) | 0% | 18 µM | 0% | > 100 µM | 0% | 0% | 18.1% | 31%
 | CCOP(=O)(OCC)C(Nc1ccc(F)c(Cl)c1)c1ccc(-c2ccncc2)cc1 (configuration not stated) | 26.2% | 10 µM | 26% | 22 µM | 0.2% | 1.2% | 44.5% | 47%
5.72 | CCOP(=O)(OCC)C(Nc1cccc(Br)c1)c1ccc(-c2ccncc2)cc1 (configuration not stated) | 53.8% | 5 µM | 41.7% | 10 µM | 1% | 2.3% | 31.3% | 71.6%
 | CCOP(=O)(OCC)C(Nc1ccc(Cl)c([N+](=O)[O-])c1)c1ccc(-c2ccncc2)cc1 (configuration not stated) | 24.9% | 12 µM | 14.3% | 19 µM | 1.2% | 3.4% | 35% | 45.1%
 | CCOP(=O)(OCC)C(Nc1cccc([N+](=O)[O-])c1)c1ccc(-c2ccncc2)cc1 (configuration not stated) | 25.8% | 14 µM | 0% | 20 µM | 0% | 1.2% | 39.5% | 41.1%
 | CCOP(=O)(OCC)C(Nc1ccncc1)c1ccc(-c2ccncc2)cc1 (configuration not stated) | 15.7% | 10 µM | 0% | 32 µM | 0.5% | 1.9% | 14% | 53.4%
4.55 | CCOP(=O)(OCC)C(NCc1cccnc1)c1ccc(-c2ccncc2)cc1 (configuration not stated) | 48.4% | 8 µM | 26% | 10 µM | 3.1% | 3.6% | 27.6% | 60.1%
 | CCOP(=O)(OCC)C(Nc1nccs1)c1ccc(-c2ccncc2)cc1 (configuration not stated) | 24% | 10 µM | 0% | 24 µM | 1% | 2.5% | 37.1% | 47.9%
 | CCOP(=O)(OCC)C(Nc1nc2ccccc2s1)c1ccc(-c2ccncc2)cc1 (configuration not stated) | 15.7% | 15 µM | 0% | 35 µM | 2.5% | 2.5% | 36.6% | 41%
 | CCOP(=O)(OCC)C(Nc1nc2ccc([N+](=O)[O-])cc2s1)c1ccc(-c2ccncc2)cc1 (configuration not stated) | 18.9% | 10 µM | 0.9% | 31 µM | 0% | 0.3% | 34.4% | 48.1%
